Assay results reported in ChEMBL document CHEMBL3751847, “Novel naphtho[2,1-d]oxazole-4,5-diones as NQO1 substrates with improved aqueous solubility: Design, synthesis, and in vivo antitumor evaluation” (Bioorg Med Chem, 2016).
Converted amounts (≈) assume the structure as drawn. The source made the active and inactive calls. No cut-off for these calls is given here.

Key:
[1] = target: T1, NAD(P)H dehydrogenase [quinone] 1 (Homo sapiens, UniProt P15559); assay: Drug metabolism assessed as recombinant human NQO1-mediated NADPH oxidation to NADP+ per micromol of protein preincubated for 3 mins followed by NADPH addition measured at 2 s intervals for 5 mins by enzyme labelling instrument-based assay; assay type: ADME
T1 sequence (P15559 whole entry): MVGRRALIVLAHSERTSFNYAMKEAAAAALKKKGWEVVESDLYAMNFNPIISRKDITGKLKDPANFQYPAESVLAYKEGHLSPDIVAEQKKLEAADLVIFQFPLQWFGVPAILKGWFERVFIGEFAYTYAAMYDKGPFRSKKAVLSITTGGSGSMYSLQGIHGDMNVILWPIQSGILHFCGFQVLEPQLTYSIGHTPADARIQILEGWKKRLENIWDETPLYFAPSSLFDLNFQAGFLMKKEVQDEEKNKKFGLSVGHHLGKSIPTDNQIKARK
Procedure, shortened: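 NADPH recycling assay: quinones 0.1–50 µmol·L-1 with recombinant human NQO1 1.4 µg/mL in 50 mmol·L-1 potassium phosphate pH 7.4, 3 min preincubation, reaction started with NADPH 400 µmol·L-1; A340 every 2 s for 5 min at 22–25 °C. Slopes from linear 20 s–1 min, compared with no-compound reactions; at least triplicate.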

A549 [2] = assay: Cytotoxicity against human A549 cells expressing NQO1 after 2 hrs by MTT assay; assay type: functional, cell-based; settings: A549, 2 h
Procedure, shortened: (§1)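 MTT assay: cells in RPMI 1640 + 10% FBS seeded at 10,000 cells/mL, attached 16 h, exposed to compound in triplicate for 2 h, washed out, then grown 72 h at 37 °C, 5% CO2; MTT 4 h, formazan in DMSO, A560. Dicoumarol cotreatment 25 µmol·L-1 for 2 h. IC50 from semilog plots of percent control.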

[3] = Solubility of compound in diluted hydrochloric acid buffer solution at pH 3 at 25 deg C for 8 hrs; assay type: physicochemical
Procedure, shortened: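 Compounds shaken in diluted hydrochloric acid buffer at pH 3, 25 °C for 8 h.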

[4] = Lipophilicity, log D of compound at pH 7.4; assay type: physicochemical; settings: buffer
Procedure, shortened: (§2)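 Neutral aqueous solubility and log D at pH 7.4 by Avdeef–Bucher potentiometric titration on a Gemini Profiler.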

[5] = Intrinsic aqueous solubility of compound by Avdeef-Bucher potentiometric titration assay; assay type: physicochemical; settings: aqueous solution; read-out: Intrinsic_solubility; procedure, shortened: as §2
[6] = Selectivity ratio of IC50 for NQO1-deficient human NCI-H596 cells to IC50 for human A549 cells expressing NQO1; assay type: cell-based
Procedure, shortened: (§3)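 IC50 ratios from the 2 h-exposure/72 h MTT assay: A549 IC50 with 25 µmol·L-1 dicoumarol cotreatment divided by IC50 without; or H596 IC50 divided by A549 IC50.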

A549 [7] = assay: Antitumor activity against human A549 cells xenografted in athymic nude mouse assessed as tumor volume at 30 mg/kg, iv administered every other day over 21 days (reference value: 1085.8 +/- 298.3 mm'3); assay type: functional
Procedure, shortened: (§4)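 Athymic nude mice (7–8 weeks) given 5 × 10^6 log-phase A549 cells in the flank; randomized at mean tumor ~100 mm3 (5 mice/group) to vehicle, 15 or 30 mg/kg test agent in dilute HCl buffer pH 3, or positive control in saline; tail-vein injection every other day for three weeks. Caliper volume = a × b²/2, measured daily; wet tumor weight after euthanasia. TGI from weight; T/C = RTV(treated)/RTV(control) × 100, RTV = VT/V0.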

[8] = target: T1, NAD(P)H dehydrogenase [quinone] 1; assay: Binding affinity to recombinant human NQO1 assessed as induction of ROS generation by measuring reduction of cytochrome C per min per mg of NQO1 by spectrophotometric analysis in presence of NQO1 inhibitor dicoumarol
Procedure, shortened: (§5)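 Superoxide via cytochrome c reduction at 550 nm: 30 µmol·L-1 cytochrome c, 0.2 mmol·L-1 NADPH, recombinant human NQO1 0.1–3.0 µg/mL, quinone 25 µmol·L-1 in 25 mmol·L-1 Tris-HCl pH 7.4 with 0.7 mg/mL BSA and 0.1% Tween-20; dicoumarol 25 µmol·L-1 where stated. Initial rates from linear 0–30 s; at least triplicate.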

A549 [9] = assay: Ratio of IC50 for human A549 cells expressing NQO1 in presence of NQO1 inhibitor dicoumarol to IC50 for human A549 cells expressing NQO1 in absence of NQO1 inhibitor dicoumarol; assay type: functional; procedure, shortened: as §3
A549 [10] = assay: Cytotoxicity against human A549 cells expressing NQO1 after 2 hrs in presence of dicoumarol by MTT assay; assay type: functional, cell-based; settings: A549, 2 h; procedure, shortened: as §1
Mus musculus [11] = assay: Hepatotoxicity in athymic nude mouse at 15 to 30 mg/kg, iv administered every other day over 21 days relative to vehicle control; assay type: toxicity, organism-based; settings: in vivo, 504 h
Procedure, shortened: (§6)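 A549 xenograft nude mice, 5/group, dosed 15 or 30 mg/kg by tail vein every other day for three weeks in dilute HCl buffer pH 3; vehicle group as reference. Body weight tracked over treatment; liver examined for toxic signs.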

[12] = Cytotoxicity against human L02 cells after 2 hrs by MTT assay; assay type: cell-based; settings: L02, 2 h; procedure, shortened: as §1
[13] = target: T1, NAD(P)H dehydrogenase [quinone] 1; assay: Binding affinity to recombinant human NQO1 assessed as induction of ROS generation by measuring reduction of cytochrome C per min per mg of NQO1 by spectrophotometric analysis; procedure, shortened: as §5
A549 [14] = assay: Antitumor activity against human A549 cells xenografted in athymic nude mouse assessed as tumor proliferation rate at 30 mg/kg, iv administered every other day over 21 days relative to vehicle-treated control; assay type: functional; procedure, shortened: as §4
NCI-H596 = assay: Cytotoxicity against NQO1-deficient human NCI-H596 cells after 2 hrs by MTT assay; assay type: cell-based; settings: NCI-H596, 2 h; procedure, shortened: as §1
A549 [15] = assay: Antitumor activity against human A549 cells xenografted in athymic nude mouse assessed as tumor growth inhibition at 15 mg/kg, iv administered every other day over 21 days relative to vehicle control; assay type: functional, organism-based; procedure, shortened: as §4
Mus musculus [16] = assay: Toxicity in athymic nude mouse assessed as body weight loss at 15 to 30 mg/kg, iv administered every other day over 21 days relative to vehicle control; assay type: organism-based; settings: in vivo, 504 h; procedure, shortened: as §6
A549 [17] = assay: Antitumor activity against human A549 cells xenografted in athymic nude mouse assessed as tumor growth inhibition at 30 mg/kg, iv administered every other day over 21 days relative to vehicle control; assay type: functional; settings: 504 h, read-out: TGI; procedure, shortened: as §4

Row | SMILES | Drug metabolism [1] | IC50 (A549 [2]) | solubility at 8 h [3] | logD [4] | further results
1 | O=C1C(=O)c2nc(CN3CCOCC3)oc2-c2ccccc21 | 686 µmol/min | 6.9 µM | > 100 µg/mL |  | 
2 | COc1ccccc1NCc1nc2c(o1)-c1ccccc1C(=O)C2=O | 990 µmol/min | 11 µM | > 100 µg/mL |  | 
3 | O=C1C(=O)c2nc(CNc3cccc(F)c3)oc2-c2ccccc21 | 1391 µmol/min | 5.2 µM | < 100 µg/mL | 3.18 | solubility [5]: 44 µg/mL (≈ 137 µM)
4 | Cc1nc2c(o1)-c1ccccc1C(=O)C2=O | 1202 µmol/min | 20 µM |  |  | 
5 | COc1cccc(NCc2nc3c(o2)-c2ccccc2C(=O)C3=O)c1 | 955 µmol/min | 15 µM | > 100 µg/mL |  | 
6 | CN(C)Cc1nc2c(o1)-c1ccccc1C(=O)C2=O | 939 µmol/min | 8.7 µM | > 100 µg/mL |  | 
7 | O=C1C(=O)c2nc(CN3CCN(c4ccccc4)CC3)oc2-c2ccccc21 | 1139 µmol/min | 7.6 µM | > 100 µg/mL |  | 
8 | COc1ccc(NCc2nc3c(o2)-c2ccccc2C(=O)C3=O)cc1 | 1063 µmol/min | 13 µM | > 100 µg/mL |  | 
9 | O=C1C(=O)c2nc(CN3CCN(Cc4ccccc4)CC3)oc2-c2ccccc21 | 1360 µmol/min | 4.6 µM | > 500 µg/mL | 1.88 | Ratio IC50 [6]: > 12; Activity (A549 [7]): 440.8 mm3; Activity [8]: Not Active; Ratio IC50 (A549 [9]): >7; IC50 (A549 [10]): 64 µM; solubility [5]: 125 µg/mL (≈ 323 µM); Activity (Mus musculus [11]): Non-toxic; IC50 [12]: 70 µM; Activity [13]: Active; T/C (A549 [14]): 41.4%; IC50 (NCI-H596): 57 µM; TGI (A549 [15]): Active; Activity (Mus musculus [16]): Non-toxic; inhibition in vivo at 30 mg/kg (A549 [17]): 55.6%
10 | O=C1C(=O)c2nc(CNc3ccc(Cl)cc3)oc2-c2ccccc21 | 1522 µmol/min | 19 µM | < 100 µg/mL | 2.65 | solubility [5]: 38 µg/mL (≈ 112 µM)
11 | CC1(C)CCC2=C(O1)c1ccccc1C(=O)C2=O [LAPACHONE] | 1210 µmol/min | 3.7 µM | < 100 µg/mL | 2.85 | Activity [13]: Active; T/C (A549 [14]): 29.5%; inhibition in vivo at 30 mg/kg (A549 [17]): 70.1%
12 | Cc1ccc(NCc2nc3c(o2)-c2ccccc2C(=O)C3=O)cc1 | 968 µmol/min | 12 µM | > 100 µg/mL |  | 
13 | CCc1nc2c(o1)-c1ccccc1C(=O)C2=O | 955 µmol/min | 7.6 µM |  |  | 
